# Measurements gathered from unrelated publications.
# Compare with care: the assays were run in different laboratories.
# Organism: Staphylococcus epidermidis
Structure (SMILES),test,system,conditions,endpoint,result
O=C1NC(=S)N/C1=C\c1ccc(-c2ccc(N(c3ccccc3)c3ccccc3)cc2)cc1,"microbial growth, broth dilution",ATCC12228,,MIC,> 1000 µg/mL
CN(C)[C@@H]1C(O)=C(C(N)=O)C(=O)[C@@]2(O)C(O)=C3C(=O)c4c(O)cccc4[C@@](C)(O)[C@H]3C[C@@H]12,"microbial growth, broth dilution",12228,,MIC,100 µM
C/C(=C\c1ccc(O)cc1)C(=O)Nc1ccc(C(=O)N[C@@H](CC(N)=O)C(=O)Nc2ccc(C(=O)Nc3ccc(C(=O)Nc4ccc(C(=O)O)cc4)c(O)c3OC(C)C)cc2)cc1,microbial growth,DSM28765,,MIC,0.25 µg/mL
O=C(O)CN1C(=O)/C(=C/c2c3ccccc3c(-c3ccc(N(c4ccccc4)c4ccccc4)cc3)c3ccccc23)SC1=S,"microbial killing, broth dilution",ATCC12228,,MBC,> 1000 µg/mL
N#CC(=Cc1cn(-c2ccccc2)nc1-c1ccccc1)C1=NC(=O)CS1,"microbial killing, broth dilution",,,MBC,0.5 µg/mL
CO[C@@H](C(N)=O)[C@H](NC(=O)c1ccc(NC(=O)c2ccc(C#N)cc2)cc1)C(=O)Nc1ccc(C(=O)Nc2ccc(C(=O)Nc3ccc(C(=O)O)cc3)c(O)c2OC(C)C)cc1,microbial growth,DSM28765,,MIC,≤ 0.03 µg/mL
CC1(C)S[C@@H]2[C@H](NC(=O)[C@H](N)c3ccccc3)C(=O)N2[C@H]1C(=O)O,"microbial growth, agar dilution",ATCC12228,26.93 µM,inhibition,100%
O=[N+]([O-])c1ccc2c(N=Nc3ccc4ccccc4c3O)c(O)cc(S(=O)(=O)O)c2c1,"microbial growth, broth dilution",,24 h,MIC50,31 µM
O=C1NC(=S)S/C1=C\c1ccc(-c2ccc(N(c3ccccc3)c3ccccc3)cc2)c2ccccc12,"microbial growth, broth dilution",ATCC12228,,MIC,1000 µg/mL
CCOC(=O)c1c(N)csc1-c1cn(-c2ccccc2)nc1-c1ccc(C)cc1,"microbial killing, broth dilution",,,MBC,0.125 µg/mL
O=[N+]([O-])c1ccc(-c2nc3cccc(O)c3[nH]2)o1,microbial killing,,,MBC,1 µg/mL
O=C(O)c1cn(C2CC2)c2cc(N3CCNCC3)c(F)cc2c1=O,"microbial growth, broth dilution",ATCC12228,,MIC,0.49 µg/mL
C/C(=C\c1ccc(C#N)cc1)C(=O)Nc1ccc(C(=O)N[C@@H](CC(N)=O)C(=O)Nc2ccc(C(=O)Nc3ccc(C(=O)Nc4ccc(C(=O)O)cc4)c(O)c3OC(C)C)cc2)cc1,microbial growth,DSM28765,,MIC,≤ 0.03 µg/mL
